The subject of assay [1] is Cavia porcellus. The experiment in a line: Inhibition of PAF-induced bronchoconstriction in guinea pig after oral administration after two-hour pretreatment time. It counts as functional. Conditions: read-out: ID50 (the source's name). In outline: (§1)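 Guinea pigs dosed orally with drug or vehicle 2 h before iv PAF challenge (1 µg/kg, maximal constrictory dose). Propranolol given 5 min before PAF, succinylcholine (1.2 mg/kg iv) to stop breathing, animals ventilated. Read-out is tracheal pressure change, averaged over 3 control and 3 treated animals.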

Assay [2] concerns Cavia porcellus. The assay is described as follows: Inhibition of PAF-induced bronchoconstriction in guinea pig after oral administration after two-hour pretreatment time; No significant inhibition at 1 mg/kg. It counts as functional, organism-based. Further details: dose 1 mg/kg.
For a further assay, the species on record is Canis familiaris. The assay is described as follows: PAF-antagonist activity in dog platelets by PAF-binding assay; No significant inhibition at 1000 nM. It counts as functional, Canis lupus familiaris.
For assay [3], the system named is Cavia porcellus. The experiment in a line: Inhibitory activity at 0.03 mg/kg was determined against PAF-induced bronchoconstriction in guinea pig. It counts as functional. The essentials:
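Duration-of-action test: single 0.03 mg/kg oral dose given 24 h before iv PAF challenge (1 µg/kg) in ventilated, paralysed guinea pigs. Percent inhibition of the tracheal pressure rise versus vehicle controls. Values are means ± SEM.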

Assay [4] in a line: PAF-antagonist activity determined in dog platelets by PAF-binding assay.
Assay [5] relates to Cavia porcellus. The assay is described as follows: Inhibition of PAF-induced bronchoconstriction in the guinea pig after intravenous administration after one-minute pretreatment time; No significant inhibition at 1 mg/kg. It counts as functional, organism-based. Details: dose 1 mg/kg.
Assay [6] relates to Cavia porcellus. The experiment in a line: Compound was measured by using PAF-induced Bronchoconstriction assay in the guinea pig after administration orally after two-hour pretreatment time. It counts as functional. Particulars: po, read-out: ID50 (the source's name). The essentials:
as §1

In assay [7] the test system is Cavia porcellus. The assay is described as follows: Inhibition of PAF-induced bronchoconstriction in the guinea pig after administration (1 mg/kg) intravenously at two-hourpretreatment time. It counts as functional.

Molecules are shown by their SMILES. The source made the active and inactive calls. The calls are words filed in the database; no cut-off is given here.

Regarding `Cc1nnc2n1-c1sc(C#CCOc3ccccc3)cc1C(c1ccccc1Cl)=NC2`, the ED50 in the assay on Cavia porcellus [1] came out at 0.1 mg/kg.
The same measure, in the same setting: in the case of `Cc1nnc2n1-c1sc(C#CCC34CCCc5cccc(c53)NC4=O)cc1C(c1ccccc1Cl)=NC2` (configuration not stated) it was 0.3 mg/kg; in that of `Cc1nnc2n1-c1sc(C#CCn3c4ccccc4c(=O)c4ccccc43)cc1C(c1ccccc1Cl)=NC2`, 0.02 mg/kg.
For `Cc1nnc2n1-c1sc(C#CCN3C(=O)CCc4ccccc43)cc1C(c1cc([N+](=O)[O-])ccc1Cl)=NC2`, in the assay on Cavia porcellus [2], the ID50 result was “inactive”.
Regarding `COc1cc2c(cc1OC)C(=O)N(CC#Cc1cc3c(s1)-n1c(C)nnc1CN=C3c1ccccc1Cl)CC2`, the ED50 in the assay with Cavia porcellus [1] turned out to be 0.05 mg/kg.
On the same count and under the same terms, in the case of `Cc1nnc2n1-c1sc(C#CCn3c(=O)n(C)c(=O)c4ccccc43)cc1C(c1ccccc1Cl)=NC2` it was 0.02 mg/kg.
With `Cc1nnc2n1-c1cc(C#CCN3C(=O)c4ccccc4C3=O)ccc1C(c1ccccc1F)=NC2`, the IC50 entry in the assay listed under Canis familiaris is listed as “Not Active”.
Consider `Cc1nnc2n1-c1sc(C#CCN3C(=O)c4cccc5cccc3c45)cc1C(c1ccccc1Cl)=NC2`, for which, in the assay on Cavia porcellus [1], the ED50 is 0.04 mg/kg.
Same read-out and setting: in the case of `Cc1nnc2n1-c1sc(C#CCN3C(=O)COc4ccccc43)cc1C(c1ccccc1Cl)=NC2` it was 0.02 mg/kg.
The same measure, in the same setting: in the case of `Cc1nnc2n1-c1sc(C#CCn3c(=O)c4ccccc4c4ccccc43)cc1C(c1ccccc1Cl)=NC2O` (configuration not stated) it was 0.07 mg/kg; in that of `Cc1nnc2n1-c1sc(C#CCN3CCc4ccccc4C3=O)cc1C(c1ccccc1Cl)=NC2`, 0.03 mg/kg.
As to `Cc1nnc2n1-c1sc(C#CCN3C(=O)c4cccc5cccc(c45)C3=O)cc1C(c1ccccc1Cl)=NC2`, in the assay with Cavia porcellus [1], the ED50 is 0.03 mg/kg.
Take `Cc1nnc2n1-c1sc(C#CCN3C(=O)COc4cc(F)ccc43)cc1C(c1ccccc1Cl)=NC2`: in the assay with Cavia porcellus [1], the ED50 was 0.02 mg/kg.
Same read-out and setting: in the case of `Cc1nnc2n1-c1ccc(C#CCCN3C(=O)c4ccccc4C3=O)cc1C(c1ccccc1F)=NC2` it was 0.3 mg/kg.
`Cc1nnc2n1-c1sc(C#CCN3C(=O)Cn4ccc5c(Cl)ccc3c54)cc1C(c1ccccc1Cl)=NC2` registered an inhibition in vivo at 0.03 mg/kg in the assay with Cavia porcellus [3] of 0%. Besides, the ED50 in the assay with Cavia porcellus [1] is 0.003 mg/kg.
Consider `Cc1nnc2n1-c1sc(C#CCn3ccc4ccccc4c3=O)cc1C(c1ccccc1Cl)=NC2`, for which the ED50 in the assay on Cavia porcellus [1] is 0.03 mg/kg.
As for `CCCCC/C(=C\C=C\C(=O)N[C@H](C)CCCc1cccnc1)c1ccc(OC)cc1`, the half-maximal inhibitory concentration (IC50) in assay [4] came out at 40 nM. Also, the ED50 with Cavia porcellus [1] came out at 4 mg/kg.
For `Cc1nnc2n1-c1sc(C#CCn3ncc4ccccc43)cc1C(c1ccccc1Cl)=NC2`, the ED50 in the assay on Cavia porcellus [1] stood at 0.02 mg/kg.
The molecule `Cc1nnc2n1-c1sc(C#CCN3Cc4cccc5cccc(c45)C3=O)cc1C(c1ccccc1Cl)=NC2` yielded an inhibition in vivo at 0.03 mg/kg with Cavia porcellus [3] of 60%.
As for `Cc1nnc2n1-c1sc(C#CCn3c(=O)c4ccccc4c4ccccc4c3=O)cc1C(c1ccccc1Cl)=NC2`, the ED50 in the assay with Cavia porcellus [1] amounted to 0.02 mg/kg.
`Cc1nnc2n1-c1ccc(C#CCN3C(=O)CSc4ccccc43)cc1C(c1ccccc1F)=NC2`: in the assay on Cavia porcellus [1], the ED50 turned out to be 0.3 mg/kg.
For the molecule `Cc1nnc2n1-c1sc(I)cc1C(c1ccccc1Cl)=NC2C` (configuration not stated), in the assay with Cavia porcellus [2], the ID50 result was “inactive”.
As to `Cc1nnc2n1-c1sc(C#CCn3c(=O)c4ccccc4c4ccccc43)cc1C(c1ccccc1Cl)NC2=O` (configuration not stated), the ID50 entry in the assay with Cavia porcellus [5] and with Cavia porcellus [2] was “inactive” in each case.
Take `Cc1nnc2n1-c1ccc(C#CCN3C(=O)CCc4ccccc43)cc1C(c1ccccc1F)=N[C@H]2C`: the ED50 in the assay on Cavia porcellus [1] came to 0.1 mg/kg.
For `Cc1nnc2n1-c1sc(CCC(=O)N3CCOCC3)cc1C(c1ccccc1Cl)=NC2` [APAFANT], the ED50 in the assay on Cavia porcellus [1] was determined as 1.2 mg/kg.
Turning to `Cc1nnc2n1-c1sc(C#CCn3c4c(c5cc(Cl)ccc53)CCCC4)cc1C(c1ccccc1Cl)=NC2`, in the assay on Cavia porcellus [1], the ED50 amounted to 0.04 mg/kg.
Take `Cc1nnc2n1-c1sc(C#CCN3C(=O)CCc4ccccc43)cc1C(c1ccccc1Cl)=NC2`: in the assay on Cavia porcellus [6], the ED50 is 0.02 mg/kg.
For `Cc1nnc2n1-c1sc(C#CCn3c(=O)c4ccccc4c(=O)c4ccccc43)cc1C(c1ccccc1Cl)=NC2`, the ED50 with Cavia porcellus [1] turned out to be 0.03 mg/kg.
On to `CCc1nnc2n1-c1ccc(C#CCN3C(=O)c4ccccc4C3=O)cc1C(c1ccccc1F)=NC2`, for which, in the assay with Cavia porcellus [7], the Inhibition is on record as 30%.
Take `Cc1nnc2n1-c1sc(C#CCn3c(=O)ccc4ccccc43)cc1C(c1ccccc1Cl)=NC2`: the ED50 in the assay with Cavia porcellus [1] was found to be 0.02 mg/kg.
Same read-out and setting: in the case of `Cc1nnc2n1-c1ccc(C#CCN3C(=O)c4cccc5cccc(c45)C3=O)cc1C(c1ccccc1Cl)=NC2` it was 0.6 mg/kg; in that of `C=C=Cn1c(=O)n(CC#Cc2cc3c(s2)-n2c(C)nnc2CN=C3c2ccccc2Cl)c2ccccc21`, 0.03 mg/kg; in that of `Cc1nnc2n1-c1sc(C#CCn3c(=O)n(-c4ccccc4)c4ccccc43)cc1C(c1ccccc1Cl)=NC2`, 0.02 mg/kg.
On the same count and under the same terms, in the case of `Cc1nnc2n1-c1ccc(C#CCN3C(=O)c4ccccc4C3=O)cc1C(c1ccccc1F)=NC2` it was 0.5 mg/kg.
`Cc1nnc2n1-c1sc(C#CCN3C(=O)CCc4ccc(Cl)cc43)cc1C(c1ccccc1Cl)=NC2`: the ED50 in the assay with Cavia porcellus [1] was found to be 0.1 mg/kg.
Take `Cc1nnc2n1-c1sc(C#CCN3C(=O)OCc4ccccc43)cc1C(c1ccccc1Cl)=NC2`: the ED50 in the assay with Cavia porcellus [1] came out at 0.08 mg/kg.
Still for that read-out and setting: in the case of `Cc1nnc2n1-c1sc(C#CCN3C(=O)CC(C)(C)c4ccccc43)cc1C(c1ccccc1Cl)=NC2` it was 0.03 mg/kg; in that of `Cc1nnc2n1-c1sc(C#CCOc3cccnc3)cc1C(c1ccccc1Cl)=NC2`, 0.2 mg/kg; in that of `Cc1nnc2n1-c1sc(C#CCn3c(=O)c4cc(Cl)ccc4c4ccc(Cl)cc43)cc1C(c1ccccc1Cl)=NC2`, 0.03 mg/kg.
As for `Cc1nnc2n1-c1sc(C#CCn3c4c(c5cc(Cl)ccc53)CCCCC4)cc1C(c1ccccc1Cl)=NC2`, the ED50 with Cavia porcellus [1] was found to be 0.3 mg/kg.
The molecule `Cc1nnc2n1-c1sc(C#CCn3c4c(c5ccccc53)CCCCC4)cc1C(c1ccccc1Cl)=NC2` yielded an inhibition in vivo at 0.03 mg/kg with Cavia porcellus [3] of 8%. Moreover, the ED50 in the assay with Cavia porcellus [1] was 0.004 mg/kg.
Take `Cc1nnc2n1-c1sc(C#CCN3C(=O)CCc4cc(Cl)cc(Cl)c43)cc1C(c1ccccc1Cl)=NC2`: in the assay on Cavia porcellus [1], the ED50 is 0.02 mg/kg.
`Cc1nnc2n1-c1sc(C#CCn3c(=O)n(CCN(C)C)c(=O)c4ccccc43)cc1C(c1ccccc1Cl)=NC2`: the ED50 with Cavia porcellus [1] is 0.3 mg/kg.
Still for that read-out and setting: in the case of `Cc1nnc2n1-c1sc(C#CCn3c(O)nc4ccccc43)cc1C(c1ccccc1Cl)=NC2` it was 0.2 mg/kg; in that of `Cc1nnc2n1-c1sc(C#CCn3c4ccccc4c4ccccc43)cc1C(c1ccccc1Cl)=NC2`, 0.02 mg/kg; in that of `Cc1nnc2n1-c1ccc(C#CCN3C(=O)CCc4ccccc43)cc1C(c1ccccc1F)=NC2`, 0.4 mg/kg.
Turning to `Cc1nnc2n1-c1sc(C#CCn3c(=O)c4ccccc4c4ccccc43)cc1C(c1ccccc1Cl)=NC2C` (configuration not stated), the ED50 in the assay on Cavia porcellus [1] was 0.03 mg/kg.
Still for that read-out and setting: in the case of `O=c1c2ccccc2c2ccccc2n1CC#Cc1cc2c(s1)-n1c(CO)nnc1CN=C2c1ccccc1Cl` it was 0.3 mg/kg.
As to `Cc1nnc2n1-c1sc(I)cc1C(c1cc([N+](=O)[O-])ccc1Cl)=NC2`, in the assay with Cavia porcellus [2], the ID50 result was “inactive”.
As for `Cc1nnc2n1-c1sc(C#CCn3c(=O)n(C)c4ccccc43)cc1C(c1ccccc1Cl)=NC2`, the ED50 with Cavia porcellus [1] is 0.04 mg/kg.
Consider `Cc1nnc2n1-c1sc(C#CCn3cnc4ccccc43)cc1C(c1ccccc1Cl)=NC2`, for which the ED50 in the assay on Cavia porcellus [1] came out at 0.1 mg/kg.
Regarding `Cc1nnc2n1-c1sc(C#CCN3C(=O)COc4ccc(Cl)cc43)cc1C(c1ccccc1Cl)=NC2`, in the assay on Cavia porcellus [1], the ED50 was 0.05 mg/kg.
Same read-out and setting: in the case of `Cc1nnc2n1-c1sc(C#CCn3c(=O)n(CCN(C)C)c4ccccc43)cc1C(c1ccccc1Cl)=NC2` it was 0.2 mg/kg; in that of `Cc1nnc2n1-c1sc(C#CCN3C(=O)NCc4ccccc43)cc1C(c1ccccc1Cl)=NC2`, 0.05 mg/kg.
For the molecule `Cc1nnc2n1-c1sc(C#CCn3c4c(c5ccccc53)CCCC4)cc1C(c1ccccc1Cl)=NC2`, in the assay on Cavia porcellus [3], the inhibition in vivo at 0.03 mg/kg came out at 75%.
For `Cc1nnc2n1-c1sc(I)cc1C(c1ccccc1Cl)=NC2`, the ID50 entry in the assay on Cavia porcellus [2] is “inactive”.
Molecule `Cc1nnc2n1-c1sc(C#CCn3c(=O)c4ccccc4c4ccccc43)cc1C(c1ccccc1Cl)=NC2` gave an inhibition in vivo at 0.03 mg/kg in the assay with Cavia porcellus [3] of 75%. The ED50 in the assay with Cavia porcellus [1] came out at 0.01 mg/kg.

The record behind these values is ChEMBL document CHEMBL1125634, “Triazolobenzo- and triazolothienodiazepines as potent antagonists of platelet activating factor” (J Med Chem, 1991).
